Residue numbers refer to the chain shown, from its start. Converted amounts (≈) assume the structure as drawn. The source made the active and inactive calls. The rule behind the calls is not given here.
Assays:
[1] = target: T1, High mobility group protein B1 (Mus musculus) (UniProt P63158); experiment: Inhibition of HMGB1 translocation from nucleus to cytosol in LPS-stimulated mouse RAW264.7 cells assessed as inhibition of NO release at 10 uM measured after 24 hrs by Griess assay relative to control
T1 sequence (whole entry): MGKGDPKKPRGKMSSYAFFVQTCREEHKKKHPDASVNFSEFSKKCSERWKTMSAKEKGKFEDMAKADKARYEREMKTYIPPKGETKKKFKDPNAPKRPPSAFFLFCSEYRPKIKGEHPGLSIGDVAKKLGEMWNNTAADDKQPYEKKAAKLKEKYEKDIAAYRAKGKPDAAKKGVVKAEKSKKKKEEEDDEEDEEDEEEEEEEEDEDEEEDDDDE
How it was run: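 Raw264.7 cells, seeded 1 day earlier, were moved to serum-free DMEM and exposed to 100 ng/mL LPS with 10 μM compound for 24 h. Supernatant NO was measured with Griess reagent (sulfanilamide/N-(1-naphthyl)ethylenediamine/phosphoric acid) at room temperature, absorbance 548 nm. Inhibition was set against LPS+DMSO wells, blank-corrected, with four control wells. At least three independent experiments.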

[2] = Cytotoxicity against mouse RAW264.7 cells assessed as cell viability at 10 uM in presence of LPS measured after 24 hrs by WST assay relative to control; format: cell-based; conditions: read-out: Activity
How it was run: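 Raw264.7 cells, seeded 1 day earlier, were washed into serum-free DMEM and given 100 ng/mL LPS plus compound (10 μM) for 24 h. After the supernatant was removed, wells were refilled with 10% FBS DMEM and WST reagent was added for 20 min at 37 °C. Absorbance was read at 450 nm, and viability is relative to vehicle. At least three independent experiments.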

[3] = target: T1, High mobility group protein B1 (Mus musculus); experiment: Inhibition of HMGB1 translocation from nucleus to cytosol in LPS-stimulated mouse RAW264.7 cells assessed as inhibition of TNF-alpha production at 10 uM measured after 4 hrs by ELISA relative to control
How it was run: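 Raw264.7 cells in serum-free DMEM were treated with 100 ng/mL LPS and 10 μM compound (final). After 4 h, medium was diluted in 1% BSA/PBS and secreted TNF-α was quantified by ELISA against a standard curve of TNF-α protein. Inhibition is relative to control. At least three independent experiments.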

[4] = target: T1, High mobility group protein B1 (Mus musculus); experiment: Inhibition of HMGB1 nuclear translocation in LPS-stimulated mouse RAW264.7 cells at 20 uM pretreated for 1 hr followed by LPS-induction measured after 2 hrs by Hoechst 33342/TRITC staining based immunofluorescence microscopic method
How it was run: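 Raw264.7 cells on chambered coverglass were pretreated with 20 μM compound for 1 h, then given 500 ng/mL LPS for 2 h. Cells were fixed in 4% paraformaldehyde, permeabilized with methanol at −20 °C, blocked with 2% BSA, and stained with anti-HMGB1 plus TRITC secondary and Hoechst 33342. Imaged by deconvolution fluorescence microscopy. At least three independent experiments.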

[5] = target: T1, High mobility group protein B1 (Mus musculus); experiment: Inhibition of HMGB1 nuclear translocation in LPS-stimulated mouse RAW264.7 cells assessed as inhibition of IL-6 production at 10 uM pretreated for 1 hr followed by LPS-induction by Western blot analysis
How it was run: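 Raw264.7 cells were pretreated with 10 μM compound for 1 h, then given 100 ng/mL LPS. IL-6 released into the culture medium was detected by Western blot with ECL chemiluminescence, DMSO as control. At least three independent experiments.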

[6] = target: T2, High mobility group protein B1 (Homo sapiens) (UniProt P09429); experiment: Inhibition of ICM-BP binding to recombinant human HMGB1 assessed as reduction in Cy5-azide incorporation pretreated for 60 mins followed by ICM-BP addition for 20 mins and subsequent UV light irradiation for 5 mins by fluorescence assay
T2 sequence (whole entry): T1 sequence (whole entry) with D189E, E202D
How it was run: (§1)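 Purified HMGB1 (1 μg in water) was pretreated with competitor for 60 min, with DMSO held at 0.8% final. ICM-BP (5 μM) was then added for 20 min, followed by 365 nm UV for 5 min on ice. Cy5-azide was attached by click reaction, then samples were run on 12.5% SDS-PAGE and in-gel fluorescence scanned. Competitor was dosed in a graded series.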

[7] = target: MAP kinase p38 (Mus musculus) (UniProt P47811+O08911+Q9WUI1+Q9Z1B7); experiment: Inhibition of MAPK p38 phosphorylation at Thr180/Tyr182 resdiues in LPS-stimulated mouse RAW264.7 cells at 20 uM pretreated followed by LPS-induction by Western blot analysis
How it was run: (§2)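 Raw264.7 cells were pretreated with 20 μM compound, then stimulated with 100 ng/mL LPS, with DMSO as control. Lysates in RIPA buffer with protease and phosphatase inhibitors were normalized by BCA and run on SDS-PAGE/Western blot for phospho-p38, JNK and ERK, with GAPDH as loading control. Detection by ECL, and band intensities were quantified. At least three independent experiments.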

Mus musculus [8] = species on record: Mus musculus; experiment: Inhibition of JNK phosphorylation at Thr183/Tyr185 resdiues in LPS-stimulated mouse RAW264.7 cells at 20 uM pretreated followed by LPS-induction by Western blot analysis; how it was run: as §2
Mus musculus [9] = species on record: Mus musculus; experiment: Inhibition of ERK phosphorylation in LPS-stimulated mouse RAW264.7 cells at 20 uM pretreated followed by LPS-induction by Western blot analysis; how it was run: as §2
Mus musculus [10] = species on record: Mus musculus; experiment: Inhibition of NF-kappaB p65 nuclear translocation in LPS-stimulated mouse RAW264.7 cells at 20 uM pretreated followed by LPS-induction by Hoechst 33342/TRITC staining based immunofluorescence microscopic method
How it was run: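 NF-κB p65 immunofluorescence in Raw264.7 cells pretreated with 20 μM compound, then stimulated with 500 ng/mL LPS. Fixation was 4% paraformaldehyde, methanol permeabilization at −20 °C, and BSA blocking. Cells were stained with anti-p65 plus TRITC secondary and Hoechst 33342 nuclear stain, then imaged by deconvolution microscopy. At least three independent experiments.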

[11] = Equilibrium aqueous solubility of the compound by microsol method; format: physicochemical
How it was run: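 Equilibrium aqueous solubility by the μsol method. Mean ± SD, n = 3.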

[12] = Stability in mouse liver microsomes assessed as compound remaining preincubated for 5 mins followed by NADPH addition measured after 30 mins LC/MS/MS method; format: ADME, microsome; conditions: read-out: Stability
How it was run: (§3)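 Compounds were incubated with human or mouse liver microsomes in 100 mM potassium phosphate, pH 7.4, at 37 °C for 5 min. NADPH regenerating solution was added, and the reaction was stopped at 30 min with ice-cold acetonitrile containing imipramine internal standard. Percent remaining was measured by LC/MS/MS. Mean ± SD, n = 3.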

[13] = Stability in human liver microsomes assessed as compound remaining preincubated for 5 mins followed by NADPH addition measured after 30 mins LC/MS/MS method; format: ADME, microsome; conditions: read-out: Stability; how it was run: as §3
[14] = Half life in ICR mouse at 10 mg/kg, ip by LC/MS/MS method; format: ADME, organism-based; conditions: in vivo
Mus musculus [15] = experiment: Anti-inflammatory activity in C57BL/6(B6) mouse model of CLP-induced sepsis assessed as survival rate at 10 mg/kg, ip administered daily for 21 days starting from 1 hr prior to CLP-induction (reference value: 10 %); format: functional
Mus musculus [16] = experiment: Anti-inflammatory activity in C57BL/6(B6) mouse model of CLP-induced sepsis assessed as decrease in serum IL-6 level at 10 mg/kg, ip administered daily for 21 days starting from 1 hr prior to CLP-induction by ELISA; format: functional, organism-based
How it was run: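 Serum IL-6 measured by sandwich ELISA. Blood was taken from CLP-induced C57BL/6 mice 24 h after surgery. Plates coated with anti-IL-6 mAb overnight at 4 °C and blocked with 1% BSA/PBS; serum incubated overnight at 4 °C. Detection used biotinylated anti-IL-6 and streptavidin-HRP, TMB development and absorbance at 450 nm. Run in triplicate, three independent repeats.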

[17] = target: T2, High mobility group protein B1 (Homo sapiens); experiment: Inhibition of ICM-BP binding to recombinant human HMGB1 assessed as reduction in Cy5-azide incorporation at 1 to 20 uM pretreated for 60 mins followed by ICM-BP addition for 20 mins and subsequent UV light irradiation for 5 mins by fluorescence assay; how it was run: as §1

| inhibition [17] | SMILES | inhibition [1] [%] | viability at 24 h, 10 µM [2] [%] | inhibition [3] [%] | inhibition [4] | inhibition [5] | inhibition [6] | inhibition [7] | inhibition (Mus musculus [8]) | inhibition (Mus musculus [9]) | inhibition (Mus musculus [10]) | solubility thermodynamic [11] [µg/mL] | remaining at 0.5 h [12] [%] | remaining at 0.5 h [13] [%] | half-life [14] [h] | survival at 10 mg/kg (Mus musculus [15]) [%] | Activity (Mus musculus [16]) |
| --- | --- | --- | --- | --- | --- | --- | --- | --- | --- | --- | --- | --- | --- | --- | --- | --- | --- |
|  | COc1cc(OC)cc(-n2c(=O)n3n(c2=O)C2C(=CC3)C(C)(C)Oc3cc(O)ccc32)c1 (centres undefined) | 94 | 121 | 60 | Active | Active | Dose-dependent effect | Active | Active | Active | Active | 65.1 (≈ 149 µM) | 20.2 | 41.2 | 5 | 56 | Active |
| inactive | Cn1c(=O)n2n(c1=O)C1C(=CC2)C(C)(C)Oc2cc(O)ccc21 (centres undefined) | 45 | 114 |  |  |  |  |  |  |  |  |  |  |  |  |  |  |

From ChEMBL document CHEMBL4041534, “Treatment of Sepsis Pathogenesis with High Mobility Group Box Protein 1-Regulating Anti-inflammatory Agents” (J Med Chem, 2017)
